High-throughput results from PubChem BioAssay.
INS-1E ATP HTS: preserves ATP levels in cytokine-treated INS-1E cells; INS-1E cytokine-induced death, ATP luminescence, 48 h; normalised: neutral wells 0, positive control 100; protection from cytokine-induced ATP loss, % at 10 µM; AID 488910; 0.1% of 20,000 active;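 active means mean replicate protection from cytokine-induced ATP loss at least 50% and at least 75% of replicates each reaching 50%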
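Test system: INS-1E rat cells | Quantity: 8000 cells per well | Medium: Phenol-red-free RPMI with 5% fetal bovine serum | Reagent: Cytokine cocktail of IFN-γ, TNF-α and IL-1β | Doses: One compound concentration, pin transfer | Timing: 48 h co-treatment, 10 min post-lysis read | Technique: Luminescent ATP assay (CellTiter-Glo)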
A1 apoptosis 2: blocks A1, raising caspase activity; 24,000 tested, under 10 active; caspase activation, % (test concentration not listed); AID 2465; MEF A1-2A-BIM cells, caspase-Glo luminescence, 3 h; percent of clofoctol response, DMSO zero; in the data active means caspase activation above about 5.9%
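Evaluation: Caspase-3/7 activity from luminescence increase | Assay system: A1-2A-BIM mouse embryonic fibroblasts | Quantity: 2500 MEF cells/well | Medium: RPMI-1640 plus 10% FBS | Detection: Caspase-Glo 3/7 luminescence, 1 h at room temperature | Dosing: 50 nL compound per well, pinned | Timing: Cells settled overnight, compound exposure 3 h at 37 °C, 5% CO2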
T cruzi intra: intracellular Trypanosoma cruzi inhibition. intracellular Trypanosoma cruzi in host cells, plate reader. activity score (inhibition), % at 5.01 µM. 4.9% of 22,000 active. AID 651903; in the data active means activity score above about 55%;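 further: parasites and compound incubated about four days before reading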
A number is an active result; - = inactive; ? = inconclusive; . = not tested or not shown. Many of the other results were omitted from the sample, so hits are more common in it than they were.

SMILES	INS-1E ATP HTS	A1 apoptosis 2	T cruzi intra
C[C@H]1CN([C@@H](C)CO)C(=O)c2cc(N(C)C)ccc2O[C@H]1CN(C)Cc1ccc(C(=O)Nc2ccccc2N)cc1	-	.	-
C[C@@H]1CN([C@@H](C)CO)C(=O)c2cc(N(C)C)ccc2O[C@H]1CN(C)Cc1ccc(C(=O)Nc2ccccc2N)cc1	-	.	-
COc1ccc(S(=O)(=O)Nc2ccc3c(c2)CC(=O)N([C@H](C)CO)C[C@H](C)[C@H](CN(C)CC2CCCCC2)O3)cc1	-	.	-
C[C@@H]1CCCCO[C@H](CN(C)C(=O)Nc2ccc(C(F)(F)F)cc2)[C@@H](C)CN([C@H](C)CO)C(=O)c2cc(NC(=O)Nc3ccc(C(F)(F)F)cc3)ccc2O1	-	-	65
Cn1cc(/C=N\NC(=O)c2ccccc2O)c2ccccc21	-	.	-
C[C@H](CO)N1C[C@H](C)[C@H](CN(C)CC2CC2)Oc2c(NC(=O)Nc3ccc(C(F)(F)F)cc3)cccc2C1=O	-	-	82
C[C@H]1CN([C@@H](C)CO)C(=O)c2cccc(NC(=O)CCCCCC(=O)Nc3ccccc3N)c2O[C@@H]1CN(C)CC1CC1	-	-	77
Cc1ccc(S(=O)(=O)Nc2ccc3c(c2)CC(=O)N([C@H](C)CO)C[C@@H](C)[C@@H](CN(C)CC2CCCCC2)O3)cc1	-	.	-
COc1ccc(S(=O)(=O)Nc2ccc3c(c2)CC(=O)N([C@@H](C)CO)C[C@H](C)[C@@H](CN(C)Cc2ccc(C(=O)Nc4ccccc4N)cc2)O3)cc1	-	-	57.7
C[C@H]1CN([C@@H](C)CO)C(=O)c2cc(NC(=O)CCC(F)(F)F)ccc2O[C@@H]1CN(C)Cc1ccc(C(F)(F)F)cc1	.	.	-
C[C@H]1CN([C@@H](C)CO)C(=O)c2cccc(NC(=O)c3nc4ccccc4s3)c2O[C@H]1CN(C)S(=O)(=O)c1cccs1	-	-	-
C[C@@H]1CCCCO[C@H](CN(C)C(=O)Nc2ccc(C(F)(F)F)cc2)[C@@H](C)CN([C@H](C)CO)C(=O)c2cc(NC(=O)CCC(F)(F)F)ccc2O1	-	-	66
Cc1noc(C)c1S(=O)(=O)N(C)C[C@H]1Oc2ccc(NC(=O)Nc3ccc(F)cc3)cc2CC(=O)N([C@@H](C)CO)C[C@@H]1C	.	-	.
C=CCN1C(=O)[C@]2(O[C@H](CCO)[C@@H]([Si](C)(C)c3ccc(OC)cc3)[C@@H]2C)c2cc(I)ccc21	.	9.0	.
CC(C)NC(=O)Nc1ccc2c(c1)CC(=O)N([C@@H](C)CO)C[C@@H](C)[C@@H](CN(C)Cc1ccc(-c3ccccc3)cc1)O2	-	-	-
C[C@@H]1CN([C@H](C)CO)C(=O)Cc2cc(NC(=O)Cc3cn(C)c4ccccc34)ccc2O[C@@H]1CN(C)Cc1ccc(C(=O)Nc2ccccc2N)cc1	-	-	72
COc1ccc(NC(=O)Nc2ccc3c(c2)CC(=O)N([C@H](C)CO)C[C@@H](C)[C@@H](CN(C)Cc2ccc(Cl)c(Cl)c2)O3)cc1	-	-	74
COc1ccc(S(=O)(=O)N(C)C[C@H]2Oc3ccc(NC(=O)Nc4ccc(F)cc4)cc3C(=O)N([C@H](C)CO)C[C@H]2C)cc1	-	-	-
C[C@@H]1CCCCO[C@H](CN(C)C(=O)Cc2ccccc2)[C@@H](C)CN([C@@H](C)CO)C(=O)c2cc(NS(C)(=O)=O)ccc2O1	.	-	.
C[C@@H]1CCCCO[C@H](CN(C)C(=O)NC2CCCCC2)[C@@H](C)CN([C@H](C)CO)C(=O)c2cc(NC(=O)Nc3ccc(C(F)(F)F)cc3)ccc2O1	-	.	64
C[C@H](CO)N1C[C@H](C)[C@H](CN(C)C(=O)NC2CCCCC2)Oc2ncc(C#Cc3ccccc3)cc2C1=O	.	?	-
C[C@@H]1CN([C@@H](C)CO)C(=O)Cc2cc(NC(=O)Cc3ccccc3)ccc2O[C@@H]1CN(C)Cc1ccccc1	-	.	-
C[C@@H]1CN([C@@H](C)CO)C(=O)Cc2cc(NC(=O)c3ccncc3)ccc2O[C@@H]1CN(C)Cc1ccccc1	-	.	-
COc1ccc(S(=O)(=O)Nc2ccc3c(c2)C(=O)N([C@@H](C)CO)C[C@@H](C)[C@@H](CN(C)C(=O)Nc2ccc(F)cc2)OCCCC[C@H](C)O3)cc1	.	-	.
C[C@@H]1CN([C@@H](C)CO)C(=O)c2cc(NC(=O)NC3CCCCC3)ccc2O[C@@H]1CN(C)Cc1ccc(C(F)(F)F)cc1	-	.	-
SMILES	INS-1E ATP HTS	A1 apoptosis 2	T cruzi intra
C[C@@H]1CCCCO[C@@H](CN(C)Cc2ccc(Cl)c(Cl)c2)[C@@H](C)CN([C@@H](C)CO)C(=O)c2cc(NC(=O)Nc3cccc4ccccc34)ccc2O1	.	-	.
C[C@@H]1CN([C@@H](C)CO)C(=O)Cc2cc(NC(=O)CCC(F)(F)F)ccc2O[C@@H]1CN(C)S(=O)(=O)c1cccs1	-	-	-
CCOC(=O)N(C)C[C@@H]1OCc2cn(nn2)CCCC(=O)N([C@H](C)CO)C[C@@H]1C	.	-	-
Cc1noc(C)c1S(=O)(=O)Nc1ccc2c(c1)C(=O)N([C@H](C)CO)C[C@@H](C)[C@@H](CN(C)C(=O)C1CCCCC1)OCCCC[C@H](C)O2	.	-	.
CC(C)NC(=O)Nc1ccc2c(c1)C(=O)N([C@@H](C)CO)C[C@H](C)[C@H](CN(C)Cc1ccc(C(=O)Nc3ccccc3N)cc1)O2	-	.	?
C[C@@H]1CN([C@H](C)CO)C(=O)c2cc(N(C)C)ccc2O[C@H]1CN(C)Cc1ccc(C(=O)Nc2ccccc2N)cc1	-	.	63
C[C@H](CO)N1C[C@H](C)[C@@H](CN(C)Cc2ccc(Cl)c(Cl)c2)Oc2c(NC(=O)c3ccc(-c4nccs4)cc3)cccc2C1=O	-	-	62
COc1ccc(NC(=O)Nc2ccc3c(c2)CC(=O)N([C@H](C)CO)C[C@@H](C)[C@H](CN(C)Cc2ccc(Cl)c(Cl)c2)O3)cc1	-	.	?
Cc1ccc(S(=O)(=O)Nc2ccc3c(c2)CC(=O)N([C@H](C)CO)C[C@H](C)[C@H](CN(C)Cc2ccncc2)O3)cc1	-	-	-
CNC[C@@H]1Oc2ncc(C#Cc3ccccc3)cc2C(=O)N([C@H](C)CO)C[C@@H]1C	.	-	-
C[C@@H]1CN([C@@H](C)CO)C(=O)CCCn2nncc2CO[C@@H]1CN(C)C(=O)CCCN(C)C	.	.	-
C[C@H](CO)N1C[C@H](C)[C@H](CN(C)C(=O)Nc2ccccc2)Oc2c(NC(=O)c3ccncc3)cccc2C1=O	-	-	78
CC(C)(C)OC(=O)N1CCC[C@H]1/C=N/NC(=O)c1ccccn1	-	.	-
C[C@@H]1CN([C@@H](C)CO)C(=O)c2cccc(NC(=O)Nc3ccc(F)cc3)c2O[C@@H]1CN(C)Cc1ccc(Oc2ccccc2)cc1	-	.	-
C[C@@H]1CN([C@@H](C)CO)C(=O)Cc2cc(NC(=O)Nc3ccccc3)ccc2O[C@@H]1CN(C)Cc1ccc(-c2ccccc2)cc1	-	-	62
COc1ccc(S(=O)(=O)N(C)C[C@H]2Oc3ccc(NC(=O)Cc4cn(C)c5ccccc45)cc3CC(=O)N([C@H](C)CO)C[C@H]2C)cc1	-	-	-
